Shown are actives, neighbours in structure and some others; about 0.74% of the full set was active somewhere.
RGS7-Gao reg = regulators of human RGS7-Galphao interaction; P09471; Multiplexed bead flow cytometry, RGS7-Galphao binding; actives lie on both sides; AID 1439; binding response (% of control), % at 10 µM; 220,000 compounds, 0.35% hits; in the data active = binding response below about 49% or above about 150%;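 also: fluorescent Galphao held in activated GDP-AlF4 state binding bead-coupled RGS7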
RGS16-Gao = regulators of human RGS16-Galphao interaction. bead-based flow cytometry RGS16-Galphao binding, fluorescence; actives lie on both sides. binding response (% of control), % at 10 µM. AID 1441. O15492+P09471. 220,000 compounds, 0.38% hits;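 also: Galphao activated by GDP with aluminum fluoride before binding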
RGS4-Gao reg = modulates binding of RGS4 to human Galphao. P09471. Multiplexed bead flow cytometry; actives lie on both sides. binding response (% of control), % at 10 µM. 220,000 compounds, 0.33% hits. AID 1415; in the data active = binding response below about 49% or above about 150%; inactive = in between;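 also: fluorescent Galphao activated with aluminum fluoride binding bead-coupled RGS4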
RGS8-Gao = human RGS8-Galphao interaction regulation; P09471; multiplexed bead flow cytometry, RGS8-Galphao binding; actives lie on both sides; response (percent of control binding), % at 10 µM; 220,000 compounds, 0.34% hits; AID 1423; in the data active = response below about 60% or above about 140%; inactive = in between;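 also: Galphao activated as the GDP aluminium fluoride complex binding bead-coupled RGS8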
Biofilm kill mix = mixtures killing C. albicans biofilm. C. albicans biofilm persisters + clotrimazole, fluorescence viability; primary screen in compound mixtures of four per well. inhibition, % at 7.6 µM. 120,000 compounds, 0.02% hits;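 active = inhibition above 30.3% in the primary screen of four-compound pools, then above 30% when the compound was retested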;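 also: compounds exposed to preformed 24 h biofilms for 48 h; 0% = untreated biofilm control and 100% = clotrimazole plus chlorhexidine kill blank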
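Probe or stimulus – Clotrimazole 50 µg/mL co-treatment · System – C. albicans biofilms · Schedule – 24 h biofilm formation, then 48 h compound exposure, 37 °C · Evaluation – percent inhibition of biofilm viability · Technique – 2-h Alamar Blue fluorescence, 535/590 nm excitation/emission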
RGS-Gao = modulates binding between human RGS4 and Galphao | shares compounds with RGS16-Gao | multiplexed bead flow cytometry, RGS–Galpha-o binding | RGS4–Galpha-o binding response, % at 10 µM | 1,600 compounds, 99% hits;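 also: fluorescently labeled Galpha-o bound to GDP with aluminium fluoride binding biotinylated RGS beads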
Target sequence (P09471 whole entry, looked up): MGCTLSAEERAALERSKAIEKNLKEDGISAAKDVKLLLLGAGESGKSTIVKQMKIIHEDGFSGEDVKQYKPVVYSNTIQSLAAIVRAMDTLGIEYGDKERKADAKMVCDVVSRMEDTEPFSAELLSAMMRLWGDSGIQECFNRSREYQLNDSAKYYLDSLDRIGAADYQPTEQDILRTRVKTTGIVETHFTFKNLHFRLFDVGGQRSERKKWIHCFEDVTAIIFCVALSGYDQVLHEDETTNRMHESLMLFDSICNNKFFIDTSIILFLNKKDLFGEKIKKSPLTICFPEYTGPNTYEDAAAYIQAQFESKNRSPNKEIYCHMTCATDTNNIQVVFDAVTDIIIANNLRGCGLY
Target sequence (P49798 whole entry, looked up): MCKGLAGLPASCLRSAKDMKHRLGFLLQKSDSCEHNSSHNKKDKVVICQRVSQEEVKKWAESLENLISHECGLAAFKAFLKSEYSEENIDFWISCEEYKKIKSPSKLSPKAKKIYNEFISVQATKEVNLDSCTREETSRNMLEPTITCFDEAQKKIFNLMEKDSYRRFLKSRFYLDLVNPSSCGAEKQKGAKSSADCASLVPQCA
Biotin-avidin = biotin-avidin bead binding disruption counter-screen; shares compounds with RGS16-Gao; 1,700 tested, under 10 active; inhibition, % at 10 µM; streptavidin beads, fluorescein-biotin binding, flow cytometry;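 active = inhibition above 50%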;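 also: median green fluorescence of gated singlet beads compared with DMSO control wells; 0% = DMSO wells and 100% = complete loss of bead fluorescence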
RGS8-Gao single = confirmation of regulators of human RGS8-Galphao interaction; binding response (% of control), % at 10 µM; bead-based flow cytometry RGS8-Galphao binding, fluorescence; actives lie on both sides; shares compounds with RGS16-Gao; AID 1836; 1,700 compounds, 3% hits; in the data active = binding response below about 72% or above about 130%; inactive = in between;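 also: Galphao activated as GDP AlF4 complex before binding bead RGS8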
RGS7-Gao single = confirmation of regulators of human RGS7-Galphao interaction | shares compounds with RGS16-Gao | bead-based flow cytometry RGS7-Galphao binding; actives lie on both sides | response (percent of control binding), % at 10 µM | 1,700 compounds, 7.8% hits; in the data active = response below about 75% or above about 130%; inactive = in between;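 also: fluorescent Galphao activated with GDP and aluminum fluoride binding bead-coupled RGS7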
RGS16-Gao conf = confirmation of regulators of human RGS16-Galphao interaction; shares compounds with RGS16-Gao; bead-based flow cytometry, RGS16-Galphao binding; actives lie on both sides; response (% of control binding), % at 10 µM; 1,700 compounds, 4% hits; in the data active = response below about 74% or above about 130%; inactive = in between;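 also: Galphao activated as the GDP aluminium fluoride complex binding bead-coupled RGS16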
RGS4-Gao single = RGS4-Galphao interaction regulation, single point confirmation; shares compounds with RGS16-Gao; RGS4-Galphao binding, multiplexed bead flow cytometry; actives lie on both sides; binding response (% of control), % at 10 µM; 1,700 compounds, 4% hits; in the data active = binding response below about 74% or above about 130%; inactive = in between
RGS19-Gao conf = confirmation of regulators of human RGS19-Galphao interaction. shares compounds with RGS16-Gao. AID 1841. 1,700 compounds, 5% hits. bead-based flow cytometry RGS19-Galphao binding; actives lie on both sides. response (percent of control binding), % at 10 µM; in the data active = response below about 50% or above about 160%; inactive = in between;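 also: 100% = no compound control and 0% = blank background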
Starred values were filed as active, the others as inactive; i = inactive; ? = inconclusive; . = no result shown; [ ] = remark or other dose. Unless noted, no rule for the calls is given here.

SMILES | RGS7-Gao reg | RGS16-Gao | RGS4-Gao reg | RGS8-Gao | Biofilm kill mix | Biotin-avidin | RGS8-Gao single | RGS7-Gao single | RGS16-Gao conf | RGS4-Gao single | RGS19-Gao conf | others
NCC(c1ccccc1)(c1ccccc1)c1ccccc1 | 97 | 24* | 98 | 79 | 13 | 0 | 102 | 98 | 102 | 98 | 103 | RGS-Gao=98*
CC(C)Cc1csc(NC(=O)c2ccc(Br)cc2)c1C(=O)O | ? | 99 | 102 | 100 | 23 | . | . | . | . | . | .
OCCN(Cc1ccccc1)Cc1cccc(C(F)(F)F)c1 | . | . | . | . | . | 1 | 98 | 90 | 96 | 94 | 70
O=C(Nc1ccccc1N1CCCC1)c1cccc(Cl)c1Cl | 99 | 110 | 100 | 105 | 2 | . | . | . | . | . | .
O=C(NNS(=O)(=O)c1ccc(F)cc1)c1ccc(S(=O)(=O)N2CCCCC2)cc1 | 101 | 112 | 103 | 101 | 10 | . | . | . | . | . | .
Cc1cnc(NC(=O)c2sc(Nc3ccccc3)nc2N)o1 | ? | 104 | 102 | 100 | 8 | . | . | . | . | . | .
Cc1ccc(NS(=O)(=O)c2ccc(C)c(C(=O)N3CCN(C)CC3)c2)cc1 | 80 | -37* | 69 | 80 | . | 1 | 98 | 98 | 102 | 97 | 107 | RGS-Gao=69*
CCC(C)(C)n1nnnc1CN1CCSCC1 | 129 | -49 | 158*[activator] | 125 | . | 2 | 102 | 104 | 100 | 103 | 96
CC(C)(C)c1ccc(-c2nc3n(c(=O)c2C#N)CCS3)cc1 | 100 | 100 | 99 | 99 | -3 | . | . | . | . | . | .
Cc1cc(Nc2ccccc2)c2c([N+](=O)[O-])ccc(C)c2n1 | 98 | 104 | 103 | 101 | 4 | . | . | . | . | . | .
NNc1nc2ccc(F)cc2s1 | 89 | 0.3* | 92 | 78 | 8 | 3 | 101 | 94 | 102 | 100 | 108 | RGS-Gao=92*
CCc1nnc(NC(=O)c2cccc(S(=O)(=O)N3CCN(c4ccccc4)CC3)c2)s1 | 150*[activator] | 145 | 140 | 127 | . | 0 | 103 | 102 | 103 | 105 | 108 | RGS-Gao=140*
CCOC(=O)c1c(NC(=O)CSc2nc3ccccc3o2)sc(C(C)=O)c1C | 2.6* | -3.6* | 1.8* | 7.6* | 5 | -1 | 104 | 105 | 107 | 104 | 124
Cc1cc(-c2n[nH]c(=S)n2Cc2ccco2)n(C)n1 | 93 | 10* | 90 | 76 | 20 | 1 | 102 | 105 | 98 | 102 | 89 | RGS-Gao=90*
CC(CCOC1=NS(=O)(=O)c2ccccc21)NC(=O)C(=O)Nc1ccccc1 (stereo unspecified) | ? | 42 | 23* | 61 | 3 | 2 | 131*[activator] | 556*[activator] | 286*[activator] | 466*[activator] | 211*[activator]
Cc1ccc(NC(=S)N(CCC(C)C)C(C)c2ccncc2)c(Cl)c1 (stereo unspecified) | ? | 105 | 103 | 101 | 19 | . | . | . | . | . | .
Cc1cc(C)nc(NNC(=O)c2ccccc2O)n1 | 100 | 104 | 99 | 99 | 8 | . | . | . | . | . | .
Cc1onc(-c2c(Cl)cccc2Cl)c1C(=O)NCCN1CCOCC1 | 100 | 105 | 101 | 101 | . | . | . | . | . | . | .
